Results on 95 compounds are retold here after ChEMBL document CHEMBL1147781, “Design, synthesis and in vitro antimalarial activity of an acylhydrazone library” (Bioorg Med Chem Lett, 2006).

pIC50: −log10 of the molar value.

One assay has as its system Plasmodium falciparum. In words: Growth inhibition of chloroquine-resistant Plasmodium falciparum FcB1 at 1 uM. The assay is classed as functional.
The inhibition is the relative decrease from the control value, in per cent. `COc1ccc(O)c(/C=N/NC(=O)Cc2ccccc2)c1` returned an inhibition at 1 µM of 45%.
Compound `CCN(CC)c1ccc(/C=N/NC(=O)c2ccc(O)cc2)c(O)c1` showed an inhibition at 1 µM of 12%.
In turn, `CCN(CC)c1ccc(/C=N/NC(=O)c2ccc(Cl)cc2)c(O)c1` yielded an inhibition at 1 µM of 45%.
In turn, `COc1cccc(/C=N/NC(C)=O)c1O` displayed an inhibition at 1 µM of 33%.
Regarding `CCN(CC)c1ccc(/C=N/NC(=O)c2ccccc2)c(O)c1`, the inhibition at 1 µM came out at 60%.
For the compound `COc1ccc(C(=O)N/N=C/c2ccc(OC)cc2O)cc1`, 1 µM produced 9% inhibition.
`COc1ccc(C(=O)N/N=C/c2cccc(O)c2O)cc1` gave an inhibition at 1 µM of 21%.
Still for that read-out and setting: the figure for `COc1ccc(/C=N/NC(=O)c2ccc([N+](=O)[O-])cc2)c(O)c1` is 45%.
On the same count and under the same terms, as for `COc1cccc(/C=N/NC(=O)c2ccc([N+](=O)[O-])cc2)c1O`, the figure is 32%; as for `COc1ccc(C(=O)N/N=C/c2cc(C(C)(C)C)ccc2O)cc1`, 53%.
The same measure, in the same setting: the figure for `O=C(N/N=C/c1cc(O)ccc1O)c1cccnc1` is 7%; for `COc1ccc(O)c(/C=N/NC(=O)c2ccco2)c1` it is 33%; for `COc1ccc(C(=O)N/N=C/c2cc(O)ccc2O)cc1` it is 39%.
In the case of `CC(C)(C)c1ccc(C(=O)N/N=C/c2cc(O)ccc2O)cc1`, the inhibition at 1 µM stood at 38%.
For `COc1ccc(O)c(/C=N/NC(=O)c2ccncc2)c1`, the inhibition at 1 µM amounted to 34%.
For the compound `COc1ccc(O)c(/C=N/NC(=O)c2ccccc2)c1`, at 1 µM the inhibition was 38%.
Compound `O=C(N/N=C/c1cc(O)ccc1O)c1ccncc1` showed an inhibition at 1 µM of 26%.
Same read-out and setting: as for `O=C(N/N=C/c1cc(O)ccc1O)c1cccs1`, the figure is 19%.
With `COc1ccc(O)c(/C=N/NC(C)=O)c1`, the inhibition at 1 µM was determined as 3%.
Regarding `COc1ccc(O)c(/C=N/NC(=O)c2ccc(C(C)(C)C)cc2)c1`, the inhibition at 1 µM was found to be 47%.
In turn, `O=C(N/N=C/c1cc(O)ccc1O)c1ccccc1` gave an inhibition at 1 µM of 0%.
Still for that read-out and setting: the figure for `COc1ccc(O)c(/C=N/NC(=O)c2ccc([N+](=O)[O-])cc2)c1` is 14%.
Compound `CCN(CC)c1ccc(/C=N/NC(=O)c2cccnc2)c(O)c1` registered an inhibition at 1 µM of 2%.
In turn, `O=C(N/N=C/c1ccccc1O)c1ccc(O)cc1` registered an inhibition at 1 µM of 11%.
Same read-out and setting: the figure for `CCN(CC)c1ccc(/C=N/NC(=O)c2cccs2)c(O)c1` is 37%; for `O=C(N/N=C/c1ccccc1O)c1ccc(Cl)cc1` it is 25%.
Still for that read-out and setting: the figure for `COc1ccc(O)c(/C=N/NC(=O)c2ccc(Cl)cc2)c1` is 24%; for `CCN(CC)c1ccc(/C=N/NC(=O)c2ccc(OC)cc2)c(O)c1` it is 39%.
`COc1ccc(O)c(/C=N/NC(=O)c2cccs2)c1`: the inhibition at 1 µM was 24%.
The compound `COc1ccc(/C=N/NC(=O)c2ccc(O)cc2)c(O)c1` displayed an inhibition at 1 µM of 14%.
As to `O=C(Cc1ccccc1)N/N=C/c1cc(O)ccc1O`, the inhibition at 1 µM came out at 4%.
`COc1ccc(/C=N/NC(C)=O)c(O)c1` showed an inhibition at 1 µM of 4%.
`COc1ccc(/C=N/NC(=O)c2ccco2)c(O)c1` displayed an inhibition at 1 µM of 45%.
As for `CCN(CC)c1ccc(/C=N/NC(=O)c2ccco2)c(O)c1`, 1 µM produced 23% inhibition.
In turn, `COc1ccc(/C=N/NC(=O)c2ccncc2)c(O)c1` displayed an inhibition at 1 µM of 35%.
For the compound `CCN(CC)c1ccc(/C=N/NC(C)=O)c(O)c1`, at 1 µM the inhibition was 34%.
On to `CC(=O)N/N=C/c1cccc(O)c1O`, for which the inhibition at 1 µM worked out at 29%.
The same measure, in the same setting: the figure for `COc1cccc(/C=N/NC(=O)c2ccco2)c1O` is 41%.
The same measure, in the same setting: as for `COc1ccc(O)c(/C=N/NC(=O)c2cccnc2)c1`, the figure is 24%; as for `COc1cccc(/C=N/NC(=O)c2ccc(Cl)cc2)c1O`, 36%.
The compound `O=C(N/N=C/c1ccccc1O)c1cccs1` returned an inhibition at 1 µM of 13%.
As to `O=C(N/N=C/c1cccc(O)c1O)c1cccs1`, testing at 1 µM gave an inhibition of 29%.
As to `COc1cccc(/C=N/NC(=O)Cc2ccccc2)c1O`, 1 µM produced 30% inhibition.
As for `O=C(N/N=C/c1ccc(O)cc1O)c1ccc([N+](=O)[O-])cc1`, the inhibition at 1 µM was 18%.
`COc1cccc(/C=N/NC(=O)c2ccc(C(C)(C)C)cc2)c1O` yielded an inhibition at 1 µM of 39%.
The same measure, in the same setting: as for `COc1cccc(/C=N/NC(=O)c2cccs2)c1O`, the figure is 16%; as for `O=C(N/N=C/c1cc(O)ccc1O)c1ccco1`, 21%; as for `CC(C)(C)c1ccc(O)c(/C=N/NC(=O)c2ccc(Cl)cc2)c1`, 69%.
With `COc1ccc(/C=N/NC(=O)c2cccs2)c(O)c1`, the inhibition at 1 µM is 24%.
On the same count and under the same terms, as for `O=C(N/N=C/c1cc(O)ccc1O)c1ccc([N+](=O)[O-])cc1`, the figure is 28%.
As to `COc1cccc(/C=N/NC(=O)c2ccc(O)cc2)c1O`, the inhibition at 1 µM was 16%.
`CC(C)(C)c1ccc(C(=O)N/N=C/c2cccc(O)c2O)cc1` came in with an inhibition at 1 µM of 41%.
`COc1ccc(/C=N/NC(=O)Cc2ccccc2)c(O)c1` had an inhibition at 1 µM of 41%.
On the same count and under the same terms, the figure for `COc1cccc(/C=N/NC(=O)c2ccccc2)c1O` is 10%; for `O=C(N/N=C/c1cccc(O)c1O)c1ccc(O)cc1` it is 20%.
Consider `O=C(N/N=C/c1ccc(O)cc1O)c1cccs1`, for which 1 µM produced 13% inhibition.
With `O=C(N/N=C/c1ccc(O)cc1O)c1ccc(O)cc1`, the inhibition at 1 µM was 15%.
For `COc1cccc(/C=N/NC(=O)c2ccncc2)c1O`, the inhibition at 1 µM was 43%.
For the compound `O=C(N/N=C/c1cccc(O)c1O)c1ccc([N+](=O)[O-])cc1`, the inhibition at 1 µM is 24%.
Turning to `O=C(N/N=C/c1ccc(O)cc1O)c1cccnc1`, at 1 µM the inhibition was 23%.
Regarding `O=C(N/N=C/c1cc(O)ccc1O)c1ccc(Cl)cc1`, testing at 1 µM gave an inhibition of 25%.
As to `O=C(N/N=C/c1ccccc1O)c1ccc([N+](=O)[O-])cc1`, the inhibition at 1 µM came out at 4%.
On the same count and under the same terms, as for `O=C(Cc1ccccc1)N/N=C/c1ccccc1O`, the figure is 27%.
Turning to `COc1cccc(/C=N/NC(=O)c2cccnc2)c1O`, the inhibition at 1 µM worked out at 32%.
On the same count and under the same terms, the figure for `O=C(N/N=C/c1cccc(O)c1O)c1ccccc1` is 30%.
Compound `O=C(N/N=C/c1cccc(O)c1O)c1cccnc1` registered an inhibition at 1 µM of 16%.
Turning to `Cc1ccc(O)c(/C=N/NC(=O)c2ccc(Cl)cc2)c1`, the inhibition at 1 µM worked out at 52%.
`COc1ccc(/C=N/NC(=O)c2ccccc2)c(O)c1` gave an inhibition at 1 µM of 32%.
Compound `COc1ccc(C(=O)N/N=C/c2ccc(O)cc2O)cc1` gave an inhibition at 1 µM of 29%.
In turn, `COc1ccc(C(=O)N/N=C/c2cccc(OC)c2O)cc1` had an inhibition at 1 µM of 37%.
Compound `O=C(N/N=C/c1ccc(O)cc1O)c1ccco1` registered an inhibition at 1 µM of 13%.
Consider `COc1ccc(C(=O)N/N=C/c2ccccc2O)cc1`, for which the inhibition at 1 µM stood at 14%.
On to `CC(C)(C)c1ccc(C(=O)N/N=C/c2ccc(O)cc2O)cc1`, for which 1 µM produced 37% inhibition.
Same read-out and setting: as for `O=C(N/N=C/c1cccc(O)c1O)c1ccco1`, the figure is 20%.
In turn, `O=C(N/N=C/c1ccccc1O)c1ccccc1` had an inhibition at 1 µM of 35%.
As for `CC(=O)N/N=C/c1ccccc1O`, the inhibition at 1 µM was found to be 0%.
In turn, `CCN(CC)c1ccc(/C=N/NC(=O)c2ccncc2)c(O)c1` gave an inhibition at 1 µM of 18%.
Regarding `O=C(Cc1ccccc1)N/N=C/c1cccc(O)c1O`, 1 µM produced 19% inhibition.
Regarding `CC(=O)N/N=C/c1cc(O)ccc1O`, testing at 1 µM gave an inhibition of 25%.
`COc1ccc(C(=O)N/N=C/c2cc(OC)ccc2O)cc1` registered an inhibition at 1 µM of 18%.
On the same count and under the same terms, as for `COc1ccc(/C=N/NC(=O)c2ccc(Cl)cc2)c(O)c1`, the figure is 8%; as for `O=C(N/N=C/c1cccc(O)c1O)c1ccncc1`, 11%.
Take `CC(C)(C)c1ccc(O)c(/C=N/NC(=O)c2ccc([N+](=O)[O-])cc2)c1`: the inhibition at 1 µM worked out at 81%.
`O=C(N/N=C/c1cccc(O)c1O)c1ccc(Cl)cc1` registered an inhibition at 1 µM of 13%.
The compound `COc1ccc(O)c(/C=N/NC(=O)c2ccc(O)cc2)c1` displayed an inhibition at 1 µM of 20%.
The same measure, in the same setting: as for `COc1ccc(/C=N/NC(=O)c2ccc(C(C)(C)C)cc2)c(O)c1`, the figure is 43%; as for `CC(C)(C)c1ccc(C(=O)N/N=C/c2cc(Br)ccc2O)cc1`, 52%; as for `CC(C)(C)c1ccc(C(=O)N/N=C/c2ccccc2O)cc1`, 43%.
In turn, `O=C(N/N=C/c1ccc(O)cc1O)c1ccc(Cl)cc1` had an inhibition at 1 µM of 16%.
In turn, `O=C(N/N=C/c1cc(O)ccc1O)c1ccc(O)cc1` returned an inhibition at 1 µM of 4%.
`O=C(N/N=C/c1ccc(O)cc1O)c1ccccc1`: the inhibition at 1 µM stood at 14%.
The compound `COc1ccc(/C=N/NC(=O)c2cccnc2)c(O)c1` gave an inhibition at 1 µM of 38%.
In turn, `O=C(N/N=C/c1ccccc1O)c1cccnc1` [N'-(2-HYDROXYBENZYLIDENE)NICOTINOHYDRAZIDE] displayed an inhibition at 1 µM of 26%.
`O=C(N/N=C/c1ccccc1O)c1ccncc1` [SALINAZID] returned an inhibition at 1 µM of 22%.

The next assay concerns MRC5. Put plainly: Cytotoxicity against human diploid embryonic lung MRC5 cells by colorimetric MTT assay. Type of assay: functional. The essentials: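 Human MRC5 cells were used, with the value reported as CC50 in µM. Results are given as the mean ± SD of two to three independent experiments.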
Background: Tetrazolium dyes change colour on reduction, which living cells bring about.
As usually defined, the CC50 is the concentration at which the toxic effect on the cells reaches its halfway point. `CCN(CC)c1ccc(/C=N/NC(=O)c2ccccc2)c(O)c1` gave a CC50 of 1100 nM.
As to `COc1ccc(C(=O)N/N=C/c2cc(C(C)(C)C)ccc2O)cc1`, the cytotoxic concentration (CC50) is over 100000 nM.
`CC(C)(C)c1ccc(O)c(/C=N/NC(=O)c2ccc(Cl)cc2)c1`: the half-maximal cytotoxic concentration (CC50) is 3600 nM.
The compound `Cc1ccc(O)c(/C=N/NC(=O)c2ccc(Cl)cc2)c1` returned a 50% cytotoxic concentration (CC50) of over 100000 nM.
On the same count and under the same terms, as for `CC(C)(C)c1ccc(O)c(/C=N/NC(=O)c2ccc([N+](=O)[O-])cc2)c1`, the figure is 1100 nM; as for `CC(C)(C)c1ccc(C(=O)N/N=C/c2cc(Br)ccc2O)cc1`, over 100000 nM.
The same measure, in the same setting: as for `CCN(CC)CCCC(C)Nc1ccnc2cc(Cl)ccc12` (stereo not given) [CHLOROQUINE], the figure is 50000 nM.

Another assay concerns Plasmodium falciparum. Put plainly: Antimalarial activity against chloroquine-resistant Plasmodium falciparum FcB1. Type of assay: functional, organism-based. The essentials:
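P. falciparum FcB1 (chloroquine-resistant) growth inhibition; IC50 reported as mean ± SD of two to three independent experiments.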
In general, pIC50 refers to the IC50 on a negative log10 scale, so that one unit is a factor of ten. `CCN(CC)c1ccc(/C=N/NC(=O)c2ccccc2)c(O)c1` gave a pIC50 of 5.96.
`COc1ccc(C(=O)N/N=C/c2cc(C(C)(C)C)ccc2O)cc1` gave a pIC50 of 5.64.
As to `CC(C)(C)c1ccc(O)c(/C=N/NC(=O)c2ccc(Cl)cc2)c1`, the pIC50 is 5.54.
`Cc1ccc(O)c(/C=N/NC(=O)c2ccc(Cl)cc2)c1`: the pIC50 was 5.72.
With `CC(C)(C)c1ccc(O)c(/C=N/NC(=O)c2ccc([N+](=O)[O-])cc2)c1`, the pIC50 is 5.80.
`CC(C)(C)c1ccc(C(=O)N/N=C/c2cc(Br)ccc2O)cc1` had a pIC50 of 5.77.

In another assay the test system is MRC5. Put plainly: Relative antimalarial activity to cytotoxicity as selectivity index (CC50/IC50). Type of assay: functional.
For `CCN(CC)c1ccc(/C=N/NC(=O)c2ccccc2)c(O)c1`, the “Ratio CC50/IC50” value was determined as 1.
Turning to `CC(C)(C)c1ccc(O)c(/C=N/NC(=O)c2ccc(Cl)cc2)c1`, the “Ratio CC50/IC50” value came out at 1.
On to `CC(C)(C)c1ccc(O)c(/C=N/NC(=O)c2ccc([N+](=O)[O-])cc2)c1`, for which the “Ratio CC50/IC50” value stood at 1.
